According to ChEMBL document CHEMBL1134679, “Exploiting subsite S1 of trypsin-like serine proteases for selectivity: potent and selective inhibitors of urokinase-type plasminogen activator” (J Med Chem, 2001):

Legend:
Trypsin = Trypsin (Homo sapiens, UniProt P07477+P07478+P35030); experiment: The compound was tested for inhibition of human trypsin; assay type: protein assay
Plasma kallikrein = Plasma kallikrein (Homo sapiens, UniProt P03952); experiment: The compound was tested for inhibition of human p-kallikrein
Chain of Plasma kallikrein (P03952 20-390 limits assumed): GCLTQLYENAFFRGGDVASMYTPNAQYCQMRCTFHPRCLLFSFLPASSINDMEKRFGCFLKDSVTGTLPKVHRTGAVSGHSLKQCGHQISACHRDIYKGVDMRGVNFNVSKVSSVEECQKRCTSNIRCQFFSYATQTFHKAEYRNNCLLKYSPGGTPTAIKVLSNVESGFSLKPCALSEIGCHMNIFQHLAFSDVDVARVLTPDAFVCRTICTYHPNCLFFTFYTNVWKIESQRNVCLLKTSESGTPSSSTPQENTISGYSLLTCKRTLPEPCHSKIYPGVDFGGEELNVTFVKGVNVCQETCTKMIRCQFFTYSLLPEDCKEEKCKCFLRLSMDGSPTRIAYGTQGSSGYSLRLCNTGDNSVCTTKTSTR
Chain of Plasma kallikrein (P03952 391-638 limits assumed): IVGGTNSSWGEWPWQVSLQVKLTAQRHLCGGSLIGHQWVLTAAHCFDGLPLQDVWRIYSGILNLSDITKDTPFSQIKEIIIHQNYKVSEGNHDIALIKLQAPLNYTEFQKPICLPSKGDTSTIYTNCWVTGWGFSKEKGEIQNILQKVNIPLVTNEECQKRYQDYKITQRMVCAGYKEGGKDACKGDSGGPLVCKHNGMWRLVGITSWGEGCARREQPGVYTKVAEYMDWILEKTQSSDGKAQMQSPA

Coagulation factor X = Coagulation factor X (Homo sapiens, UniProt P00742); experiment: Binding affinity against human coagulation factor X
Chain of Coagulation factor X (P00742 41-179 limits assumed): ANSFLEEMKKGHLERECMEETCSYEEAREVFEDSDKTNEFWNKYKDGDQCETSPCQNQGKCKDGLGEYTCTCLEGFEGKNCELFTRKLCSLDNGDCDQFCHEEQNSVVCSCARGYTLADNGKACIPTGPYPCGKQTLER
Chain of Coagulation factor X (P00742 235-488 limits assumed): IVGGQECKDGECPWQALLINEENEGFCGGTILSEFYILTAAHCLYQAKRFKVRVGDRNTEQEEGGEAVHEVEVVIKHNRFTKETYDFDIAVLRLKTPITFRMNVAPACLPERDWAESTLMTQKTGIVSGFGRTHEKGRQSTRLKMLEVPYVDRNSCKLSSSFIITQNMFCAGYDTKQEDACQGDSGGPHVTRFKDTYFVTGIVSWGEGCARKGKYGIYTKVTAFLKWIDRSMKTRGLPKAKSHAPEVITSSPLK

Prothrombin = Prothrombin (Homo sapiens, UniProt P00734); experiment: The compound was tested for inhibition of human thrombin
[1] = target: Urokinase-type plasminogen activator (Homo sapiens, UniProt P00749); experiment: The compound was tested for inhibition of human urokinase type plasminogen activator (microPa)
[2] = target: Tissue-type plasminogen activator (Homo sapiens, UniProt P00750); experiment: The compound was tested for inhibition of human tissue plasminogen activator
Chain of Tissue-type plasminogen activator (P00750 whole entry): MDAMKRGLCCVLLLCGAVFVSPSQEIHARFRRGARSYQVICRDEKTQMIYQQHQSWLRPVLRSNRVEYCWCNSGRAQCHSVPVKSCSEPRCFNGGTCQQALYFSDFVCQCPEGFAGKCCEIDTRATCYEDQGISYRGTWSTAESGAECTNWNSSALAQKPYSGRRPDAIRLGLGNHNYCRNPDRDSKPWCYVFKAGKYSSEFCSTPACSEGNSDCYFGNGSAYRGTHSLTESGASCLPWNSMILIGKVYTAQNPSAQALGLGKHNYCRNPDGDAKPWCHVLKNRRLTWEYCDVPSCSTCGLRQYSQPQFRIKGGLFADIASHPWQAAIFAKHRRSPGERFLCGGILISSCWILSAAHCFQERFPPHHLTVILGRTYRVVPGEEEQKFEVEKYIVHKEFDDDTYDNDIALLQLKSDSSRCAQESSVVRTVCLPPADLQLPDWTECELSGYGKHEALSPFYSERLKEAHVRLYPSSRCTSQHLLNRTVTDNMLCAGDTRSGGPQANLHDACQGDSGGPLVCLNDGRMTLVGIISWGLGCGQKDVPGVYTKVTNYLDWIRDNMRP

Coagulation factor VII = target: T1, Coagulation factor VII (Homo sapiens, UniProt P08709); experiment: The compound was tested for inhibition of human coagulation factor VII
T1 sequence (P08709 whole entry): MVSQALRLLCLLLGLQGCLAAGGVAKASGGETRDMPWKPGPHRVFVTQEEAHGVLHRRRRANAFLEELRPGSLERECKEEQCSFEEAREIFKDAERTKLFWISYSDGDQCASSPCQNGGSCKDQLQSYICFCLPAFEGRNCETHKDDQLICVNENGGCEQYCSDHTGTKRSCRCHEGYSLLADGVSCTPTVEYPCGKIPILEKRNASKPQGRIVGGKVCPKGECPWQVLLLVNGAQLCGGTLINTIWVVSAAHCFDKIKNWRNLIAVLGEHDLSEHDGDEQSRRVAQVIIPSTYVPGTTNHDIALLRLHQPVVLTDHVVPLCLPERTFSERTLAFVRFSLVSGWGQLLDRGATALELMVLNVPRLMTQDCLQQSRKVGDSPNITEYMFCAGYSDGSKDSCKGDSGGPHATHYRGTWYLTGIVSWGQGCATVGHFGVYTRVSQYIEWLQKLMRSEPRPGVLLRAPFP

[3] = Volume of distribution at steady state in Sprague-Dawley Rat (Wt 294) was determined after iv administration at a dose of 2 mg/kg; assay type: ADME, organism-based; set-up: dose 2 mg/kg, route intravenous; details: in vivo, read-out: Vss
Method in brief: (§1)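 Male Sprague-Dawley rats, three per group, received a single IV tail-vein bolus in 40% PEG400/H2O (1 or 2 mg/mL). Jugular blood was drawn into heparin at several times up to 24 h. Plasma was held at −80 °C, then assayed by LC-MS/MS against standard curves of 1–10000 ng/mL (LOQ 6 ng/mL). Parameters are mean ± SD; AUC runs 0 to infinity; volume of distribution is central compartment.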

[4] = Mean residence time of compound in Sprague-Dawley Rat (Wt 294) was determined after iv administration at a dose of 2 mg/kg; assay type: ADME, organism-based; set-up: dose 2 mg/kg, route intravenous; details: in vivo; method in brief: as §1
[5] = Volume of distribution in Sprague-Dawley Rat (Wt 294) was determined after iv administration at a dose of 2 mg/kg; assay type: ADME, organism-based; set-up: dose 2 mg/kg, route intravenous; details: in vivo, read-out: Vc; method in brief: as §1
Rattus norvegicus [6] = experiment: Integrated area under the plasma concentration in Sprague-Dawley Rat (Wt 294) was determined after iv administration at a dose of 2 mg/kg; assay type: ADME, organism-based; set-up: dose 2 mg/kg, route intravenous; details: in vivo; method in brief: as §1
[7] = Plasma clearance of compound in Sprague-Dawley Rat (Wt 294) was determined after iv administration at a dose of 2 mg/kg; assay type: ADME, organism-based; set-up: dose 2 mg/kg, route intravenous; details: read-out: Clp; method in brief: as §1
[8] = terminal half-life in Sprague-Dawley Rat (Wt 294) was determined after iv administration at a dose of 2 mg/kg; assay type: ADME, organism-based; set-up: dose 2 mg/kg, route intravenous; details: in vivo; method in brief: as §1
[9] = Volume of distribution at steady state in Sprague-Dawley Rat (Wt 286) was determined after iv administration at a dose of 1 mg/kg; assay type: ADME, organism-based; set-up: dose 1 mg/kg, route intravenous; details: in vivo, read-out: Vss; method in brief: as §1
[10] = mean residence time in Sprague-Dawley Rat (Wt 286) was determined after iv administration at a dose of 1 mg/kg; assay type: ADME, organism-based; set-up: dose 1 mg/kg, route intravenous; details: in vivo; method in brief: as §1
[11] = Volume of distribution in Sprague-Dawley Rat (Wt 286) was determined after iv administration at a dose of 1 mg/kg; assay type: ADME, organism-based; set-up: dose 1 mg/kg, route intravenous; details: in vivo, read-out: Vc; method in brief: as §1
[12] = Plasma clearance of compound in Sprague-Dawley Rat (Wt 286) was determined after iv administration at a dose of 1 mg/kg; assay type: ADME, organism-based; set-up: dose 1 mg/kg, route intravenous; details: read-out: Clp; method in brief: as §1
[13] = terminal half-life in Sprague-Dawley Rat (Wt 286) was determined after iv administration at a dose of 1 mg/kg; assay type: ADME, organism-based; set-up: dose 1 mg/kg, route intravenous; details: in vivo; method in brief: as §1
Rattus norvegicus [14] = experiment: Area undercurve in Sprague-Dawley Rat (Wt 286) was determined after iv administration at a dose of 1 mg/kg; assay type: ADME, organism-based; set-up: dose 1 mg/kg, route intravenous; details: in vivo; method in brief: as §1

| Structure (SMILES) | Ki (Trypsin) [µM] | Ki (Plasma kallikrein) [µM] | Ki (Coagulation factor X) [µM] | Ki (Prothrombin) [µM] | Ki [1] [µM] | Ki (Coagulation factor VII) [µM] | other results |
| --- | --- | --- | --- | --- | --- | --- | --- |
| N=C(N)c1ccc2[nH]c(-c3cccc(-c4ccccc4)c3O)cc2c1Cl | 4.7 | 1.3 | 5.2 | 65 | 0.49 | 5.5 | Ki [2]: 3.3 µM |
| COc1cc2[nH]c(-c3cccc(-c4ccccc4)c3O)cc2cc1C(=N)N | 14 | 0.6 | 26 | > 75 | 0.36 | 16 |  |
| Cc1cc2[nH]c(-c3cccc(-c4ccccc4)c3O)cc2cc1C(=N)N | 1.6 | 4.8 | > 75 | > 75 | 0.1 | 7 | Ki [2]: 39 µM |
| N=C(N)c1cc2cc(-c3cccc(-c4ccccc4)c3O)[nH]c2cc1O | 50 | 1.3 | > 75 | > 75 |  | > 75 |  |
| N=C(N)c1cc2cc(-c3cccc(-c4ccccc4)c3O)[nH]c2cc1F | 1.1 | 0.11 |  | 7.5 |  | 0.75 |  |
| N=C(N)c1cc2cc(-c3cccc(-c4ccccc4)c3O)[nH]c2cc1Cl |  |  |  |  |  |  | Vd [3]: 7.7 L/kg; MRT [4]: 2.17 h; Vd [5]: 0.346 L/kg; AUC (Rattus norvegicus [6]): 1.42 µM·h; clearance [7]: 59 mL/min/kg; half-life [8]: 3.15 h |
| N=C(N)c1ccc2[nH]c(-c3cccc(-c4ccccc4)c3O)cc2c1 | 0.13 | 0.0019 |  |  |  | 0.16 | Vd [9]: 11.9 L/kg; MRT [10]: 1.77 h; Vd [11]: 1.56 L/kg; clearance [12]: 121 mL/min/kg; half-life [13]: 1.7 h; AUC (Rattus norvegicus [14]): 0.4 µM·h |
